Assay results as given in ChEMBL document CHEMBL1135644, “Effect of spermine conjugation on the cytotoxicity and cellular transport of acridine” (J Med Chem, 2002).
pIC50, pKi: −log10 of the molar value.

Tests used:
[1] = Ratio of cellular uptake in CHO cells to that of CHO-MG cells.; type: functional
Nucleic Acid = assay: Drug concentration required to produce 50% inhibition of fluorescence bound ethidium to CT-DNA (1.26:1) (+/-SEM 5%); type: functional; settings: Bos taurus
How it was run: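 Ethidium displacement: 1 μM CT-DNA with 1.26 μM ethidium bromide; conjugate stock added serially. Fluorescence was read at excitation 546 nm and emission 595 nm. The value is the conjugate concentration cutting DNA-bound ethidium fluorescence by 50%. Mean of three determinations (±5%).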

L1210 [2] = assay: In vitro 50% cell growth inhibition by the compound in L1210 cells; type: functional, cell-based; settings: Mus musculus
How it was run: (§1)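 L1210 cells were seeded at 5 × 10^4 cells/mL with conjugate added at seeding, in medium with 2 mM aminoguanidine, for 48 h exposure. Growth was measured by MTT absorbance at 540 nm relative to untreated controls.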

CHO [3] = assay: In vitro 50% cell growth inhibition by the compound in CHO cells; type: functional, cell-based; settings: Cricetulus griseus
How it was run: (§2)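 CHO or CHO-MG cells were trypsinized and plated singly at 2 × 10^3 cells/mL in RPMI 1640/10% FCS with 2 mM aminoguanidine (proline for CHO-MG). Conjugates were added after overnight incubation, with 48 h exposure. Growth was read by MTT formazan absorbance at 540 nm relative to untreated controls. The value is the concentration giving 25% or 50% growth inhibition.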

L1210 [4] = assay: In vitro 25% cell growth inhibition by the compound in L1210 cells with 5 mM DFMO addition; type: functional; settings: Mus musculus
How it was run: (§3)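 L1210 cells were seeded at 5 × 10^4 cells/mL, and conjugate plus 5 mM DFMO were added at seeding with 2 mM aminoguanidine present. After 48 h, growth was read by MTT at 540 nm relative to DFMO-only controls.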

L1210 [5] = assay: In vitro 25% cell growth inhibition by the compound in L1210 cells; type: functional; settings: Mus musculus; how it was run: as §1
L1210 [6] = assay: Cellular uptake of conjugates in L1210 cells pretreated with 5 mM DFMO at a concentration of 2 uM (+/-15% SEM); type: functional, cell-based; settings: Mus musculus
How it was run: (§4)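 L1210 cells were seeded at 10^5 cells/mL in medium with 5 mM DFMO, and conjugates were added 24 h later. Cells were harvested after a further 24 h, extracted in 0.2 N HClO4/2 M NaCl and assayed by fluorimetry, expressed per mg protein. Mean of three determinations (±15%).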

L1210 [7] = assay: Cellular uptake of conjugates in L1210 cells (control) at a concentration of 2 uM (+/-15% SEM); type: functional, cell-based; settings: Mus musculus
How it was run: (§5)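 L1210 cells were seeded at 2 × 10^5 cells/mL with conjugate added at seeding, in medium containing 2 mM aminoguanidine, and cultured 24 h. Washed cells were extracted in 0.2 N HClO4/2 M NaCl for 16 h at 4 °C. Intracellular conjugate was quantified by fluorimetry and expressed as nmol/mg protein. Mean of three determinations (±15%).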

CHO-MG [8] = assay: Cellular uptake of conjugates in CHO-MG cells at a concentration of 0.5 uM (+/-15% SEM); type: functional, cell-based; settings: Cricetulus griseus
How it was run: (§6)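 Conjugates added 24 h after seeding (1 × 10^5 cells/mL, RPMI 1640 with 10% FCS and 2 mM aminoguanidine; proline added for CHO-MG) and left for 24 h. Cells were washed in 0.14 M NaCl, sonicated in 0.2 N HClO4/2 M NaCl and held 16 h at 4 °C. Conjugate in the supernatant was measured by fluorimetry against standards and expressed per mg protein (Folin). Mean of three determinations (±15%).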

L1210 [9] = assay: In vitro 50% cell growth inhibition by the compound in L1210 cells with 5 mM DFMO addition; type: functional, cell-based; settings: Mus musculus; how it was run: as §3
CHO [10] = assay: Cellular uptake of conjugates in CHO cells at a concentration of 0.5 uM (+/-15% SEM); type: functional, cell-based; settings: Cricetulus griseus; how it was run: as §6
CHO-MG [11] = assay: In vitro 50% cell growth inhibition by the compound in CHO-MG cells; type: functional, cell-based; settings: Cricetulus griseus; how it was run: as §2
L1210 [12] = assay: Inhibition of [14C]SPD uptake by the compound in 5 min initial rate transport assay in L1210 cells; type: functional, cell-based, Mus musculus
CHO [13] = assay: Cellular uptake of conjugates in CHO cells at a concentration of 10 uM (+/-15% SEM); type: functional, cell-based; settings: Cricetulus griseus; how it was run: as §6
L1210 [14] = assay: Cellular uptake of conjugates in L1210 cells (control) at a concentration of 10 uM (+/-15% SEM); type: functional, cell-based; settings: Mus musculus; how it was run: as §5
[15] = Ratio of cellular uptake in CHO cells to that of CHO-MG cells at 1.25 uM; type: functional
L1210 [16] = assay: Cellular uptake of conjugates in L1210 cells pretreated with 5 mM DFMO at a concentration of 10 uM (+/-15% SEM); type: functional, cell-based; settings: Mus musculus; how it was run: as §4
CHO [17] = assay: Cellular uptake of conjugates in CHO cells at a concentration of 1.25 uM (+/-15% SEM); type: functional, cell-based; settings: Cricetulus griseus; how it was run: as §6
CHO-MG [18] = assay: Cellular uptake of conjugates in CHO-MG cells at a concentration of 10 uM (+/-15% SEM); type: functional, cell-based; settings: Cricetulus griseus; how it was run: as §6
CHO-MG [19] = assay: Cellular uptake of conjugates in CHO-MG cells at a concentration of 1.25 uM (+/-15% SEM); type: functional, cell-based; how it was run: as §6
[20] = Ratio of cellular uptake in CHO cells to that of CHO-MG cells at 10 uM; type: functional
CHO [21] = assay: In vitro 25% cell growth inhibition by the compound in CHO cells with 5 mM DFMO addition; type: functional; settings: Cricetulus griseus
How it was run: (§7)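 CHO or CHO-MG cells were plated at 2 × 10^3 cells/mL and incubated overnight. Conjugates and 5 mM DFMO were then added together, with 2 mM aminoguanidine present, for 48 h. MTT absorbance at 540 nm was expressed relative to DFMO-treated controls. The value is the concentration inhibiting growth 25% or 50%.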

CHO-MG [22] = assay: In vitro 25% cell growth inhibition by the compound in CHO-MG cells; type: functional, Cricetulus griseus; how it was run: as §2
CHO-MG [23] = assay: In vitro 50% cell growth inhibition by the compound in CHO-MG cells with 5 mM DFMO addition; type: functional, cell-based; settings: Cricetulus griseus; how it was run: as §7
L1210 [24] = assay: Cellular uptake of conjugates in L1210 cells pretreated with 5 mM DFMO at a concentration of 0.5 uM (+/-15% SEM); type: functional, cell-based; settings: Mus musculus; how it was run: as §4
CHO [25] = assay: In vitro 50% cell growth inhibition by the co mpound in CHO cells with 5 mM DFMO addition; type: functional, cell-based; settings: Cricetulus griseus; how it was run: as §7
[26] = Ratio of cellular uptake in CHO cells to that of CHO-MG cells 2 uM; type: functional
CHO [27] = assay: Cellular uptake of conjugates in CHO cells at a concentration of 2 uM (+/-15% SEM); type: functional, cell-based; settings: Cricetulus griseus; how it was run: as §6
L1210 [28] = assay: Cellular uptake of conjugates in L1210 cells in presence of 500 uM SPD at a concentration of 2 uM (+/-15% SEM); type: functional, cell-based; settings: Mus musculus
How it was run: (§8)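 Same as the L1210 uptake assay: seeded at 2 × 10^5 cells/mL, conjugate plus 500 μM spermidine added together at seeding, 24 h exposure. Extraction in HClO4/NaCl, fluorimetric quantitation, normalized to protein. Mean of three determinations (±15%).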

L1210 [29] = assay: Cellular uptake of conjugates in L1210 cells in presence of 500 uM SPD at a concentration of 10 uM (+/-15% SEM); type: functional, cell-based; settings: Mus musculus; how it was run: as §8
CHO-MG [30] = assay: Cellular uptake of conjugates in CHO-MG cells at a concentration of 2 uM (+/-15% SEM); type: functional, cell-based; settings: Cricetulus griseus; how it was run: as §6
CHO [31] = assay: In vitro 25% cell growth inhibition by the compound in CHO cells; type: functional; settings: Cricetulus griseus; how it was run: as §2
CHO-MG [32] = assay: In vitro 25% cell growth inhibition by the compound in CHO-MG cells with 5 mM DFMO addition; type: functional; settings: Cricetulus griseus; how it was run: as §7
L1210 [33] = assay: Cellular uptake of conjugates in L1210 cells in presence of 500 uM SPD at a concentration of 0.5 uM (+/-15% SEM); type: functional, cell-based; settings: Mus musculus; how it was run: as §8
L1210 [34] = assay: Cellular uptake of conjugates in L1210 cells (control) at a concentration of 0.5 uM (+/-15% SEM); type: functional, cell-based; settings: Mus musculus; how it was run: as §5

SMILES: Cl.NCCCNCCCCNCCCNCCCCCNc1c2ccccc2nc2ccccc12
- Ratio [1]: 3.4
- Concentration for 50% ethidium displacement from DNA (C50) (Nucleic Acid): 110 nM
- pIC50 (L1210 [2]): 5.85
- pIC50 (CHO [3]): 6.00
- IC25 (L1210 [4]): 0.2 µM
- IC25 (L1210 [5]): 0.4 µM
- Uptake (nM (mg of protein)-1) (L1210 [6]): 1.06
- Uptake (nM (mg of protein)-1) (L1210 [7]): 0.51
- Uptake (nM (mg of protein)-1) (CHO-MG [8]): 0.061
- pIC50 (L1210 [9]): 6.15
- Uptake (nM (mg of protein)-1) (CHO [10]): 0.21
- pIC50 (CHO-MG [11]): 5.40
- pKi (L1210 [12]): 6.87

SMILES: Cl.NCCCNCCCCNCCCNCCCCNC(=O)c1c2ccccc2nc2ccccc12
- Uptake (nM (mg of protein)-1) (CHO [13]): 0.183
- Uptake (nM (mg of protein)-1) (L1210 [14]): 0.561
- Ratio [15]: 1.4
- Concentration for 50% ethidium displacement from DNA (C50) (Nucleic Acid): 120 nM
- Uptake (nM (mg of protein)-1) (L1210 [16]): 0.85
- pIC50 (L1210 [2]): 4.74
- Uptake (nM (mg of protein)-1) (CHO [17]): 0.018
- Uptake (nM (mg of protein)-1) (CHO-MG [18]): 0.172
- pIC50 (CHO [3]): 4.77
- IC25 (L1210 [4]): 0.16 µM
- Uptake (nM (mg of protein)-1) (CHO-MG [19]): 0.013
- IC25 (L1210 [5]): 10 µM
- pIC50 (L1210 [9]): 5.66
- pIC50 (CHO-MG [11]): 4.68
- Ratio [20]: 1.1
- pKi (L1210 [12]): 7.08

SMILES: Cl.NCCCNCCCCNCCCNCCCCCNC(=O)c1c2ccccc2nc2ccccc12
- Uptake (nM (mg of protein)-1) (CHO [13]): 0.125
- Uptake (nM (mg of protein)-1) (L1210 [14]): 0.279
- IC25 (CHO [21]): 0.025 µM
- IC25 (CHO-MG [22]): 10.5 µM
- Concentration for 50% ethidium displacement from DNA (C50) (Nucleic Acid): 120 nM
- Uptake (nM (mg of protein)-1) (L1210 [16]): 0.631
- pIC50 (L1210 [2]): 4.39
- pIC50 (CHO-MG [23]): 4.64
- Uptake (nM (mg of protein)-1) (L1210 [24]): 0.113
- pIC50 (CHO [25]): 5.70
- Ratio [26]: 1.1
- Uptake (nM (mg of protein)-1) (CHO [27]): 0.034
- Uptake (nM (mg of protein)-1) (L1210 [28]): 0.049
- Uptake (nM (mg of protein)-1) (CHO-MG [18]): 0.112
- pIC50 (CHO [3]): 4.60
- IC25 (L1210 [4]): 0.1 µM
- Uptake (nM (mg of protein)-1) (L1210 [29]): 0.262
- IC25 (L1210 [5]): 22 µM
- Uptake (nM (mg of protein)-1) (L1210 [6]): 0.217
- Uptake (nM (mg of protein)-1) (CHO-MG [30]): 0.032
- Uptake (nM (mg of protein)-1) (L1210 [7]): 0.064
- IC25 (CHO [31]): 10.8 µM
- IC25 (CHO-MG [32]): 6 µM
- pIC50 (L1210 [9]): 5.18
- Uptake (nM (mg of protein)-1) (L1210 [33]): 0.016
- Uptake (nM (mg of protein)-1) (L1210 [34]): 0.033
- pIC50 (CHO-MG [11]): 4.51
- Ratio [20]: 1.1
- pKi (L1210 [12]): 7.01
